Source: ChEMBL document CHEMBL5247575 (J Med Chem, 2018)

Tested on: Klebsiella pneumoniae
Assay: Synergistic antibacterial activity against Klebsiella pneumoniae 1108/1989 producing KPC-3 assessed as cefepime MIC at 4 ug/ml by broth microdilution method
Format: functional
Conditions: dose 4 µg/ml
Summary of the method: (§1)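 Broth microdilution per CLSI guidelines, using custom frozen panels. […] Each partner drug was also tested alone. MICs were run in triplicate and the modal value is reported.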

| Structure (SMILES) | MIC [µg/mL] |
| --- | --- |
| NC(=O)[C@@H]1CC[C@@H]2CN1C(=O)N2OS(=O)(=O)[O-].[Na+] [AVIBACTAM SODIUM] | ≤ 0.12 |

Tested on: Acinetobacter baumannii
Assay: Synergistic antibacterial activity against ADC deleted Acinetobacter baumannii assessed as cefepime MIC at 4 ug/ml by broth microdilution method
Format: functional
Conditions: dose 4 µg/ml

| Structure (SMILES) | MIC [µg/mL] |
| --- | --- |
| NC(=O)[C@@H]1CC[C@@H]2CN1C(=O)N2OS(=O)(=O)[O-].[Na+] [AVIBACTAM SODIUM] | 0.5 |

Tested on: Klebsiella pneumoniae
Assay: Synergistic antibacterial activity against Klebsiella pneumoniae 729/1679 producing KPC-3 assessed as cefepime MIC at 4 ug/ml by broth microdilution method
Format: functional
Conditions: dose 4 µg/ml
Summary of the method: as §1

| Structure (SMILES) | MIC [µg/mL] |
| --- | --- |
| NC(=O)[C@@H]1CC[C@@H]2CN1C(=O)N2OS(=O)(=O)[O-].[Na+] [AVIBACTAM SODIUM] | 0.25 |

Tested on: Acinetobacter baumannii
Assay: Synergistic antibacterial activity against Acinetobacter baumannii PR440 producing OXA-23/24/40 assessed as meropenem MIC at 4 ug/ml by broth microdilution method
Format: functional
Conditions: dose 4 µg/ml

| Structure (SMILES) | MIC [µg/mL] |
| --- | --- |
| NC(=O)[C@@H]1CC[C@@H]2CN1C(=O)N2OS(=O)(=O)[O-].[Na+] [AVIBACTAM SODIUM] | > 16 |

Tested on: Pseudomonas aeruginosa
Assay: Antibacterial activity against Pseudomonas aeruginosa 839 by broth microdilution method
Format: functional
Conditions: not given

| Structure (SMILES) | MIC [µg/mL] |
| --- | --- |
| NC(=O)[C@@H]1CC[C@@H]2CN1C(=O)N2OS(=O)(=O)[O-].[Na+] [AVIBACTAM SODIUM] | > 16 |

Tested on: Acinetobacter baumannii
Assay: Synergistic antibacterial activity against ADC deleted Acinetobacter baumannii transfected with pWH1266 OXA-23 assessed as meropenem MIC at 4 ug/ml by broth microdilution method
Format: functional
Conditions: dose 4 µg/ml

| Structure (SMILES) | MIC [µg/mL] |
| --- | --- |
| NC(=O)[C@@H]1CC[C@@H]2CN1C(=O)N2OS(=O)(=O)[O-].[Na+] [AVIBACTAM SODIUM] | > 16 |

Tested on: Escherichia coli
Assay: Synergistic antibacterial activity against Escherichia coli DH10B transfected with pBC SK (-) PDC-3 assessed as meropenem MIC at 4 ug/ml by broth microdilution method
Format: functional
Conditions: dose 4 µg/ml
Summary of the method: as §1

| Structure (SMILES) | MIC [µg/mL] |
| --- | --- |
| NC(=O)[C@@H]1CC[C@@H]2CN1C(=O)N2OS(=O)(=O)[O-].[Na+] [AVIBACTAM SODIUM] | ≤ 0.12 |

Tested on: Acinetobacter baumannii
Assay: Synergistic antibacterial activity against Acinetobacter baumannii PR476 producing OXA-24/40 assessed as meropenem MIC at 4 ug/ml by broth microdilution method
Format: functional
Conditions: dose 4 µg/ml

| Structure (SMILES) | MIC [µg/mL] |
| --- | --- |
| NC(=O)[C@@H]1CC[C@@H]2CN1C(=O)N2OS(=O)(=O)[O-].[Na+] [AVIBACTAM SODIUM] | 0.25 |

Tested on: Klebsiella pneumoniae
Assay: Antibacterial activity against Klebsiella pneumoniae jefferson 1773 producing OXA-181 by broth microdilution method
Format: functional
Conditions: not given

| Structure (SMILES) | MIC [µg/mL] |
| --- | --- |
| NC(=O)[C@@H]1CC[C@@H]2CN1C(=O)N2OS(=O)(=O)[O-].[Na+] [AVIBACTAM SODIUM] | > 16 |

Tested on: Pseudomonas aeruginosa
Assay: Synergistic antibacterial activity against Pseudomonas aeruginosa CL232 assessed as cefepime MIC at 4 ug/ml by broth microdilution method
Format: functional
Conditions: dose 4 µg/ml

| Structure (SMILES) | MIC [µg/mL] |
| --- | --- |
| NC(=O)[C@@H]1CC[C@@H]2CN1C(=O)N2OS(=O)(=O)[O-].[Na+] [AVIBACTAM SODIUM] | > 16 |

Tested on: Bacteria
Assay: Inhibition of bacteria PDC-3 assessed as second order rate constant K2/K using nitrocefin as substrate
Conditions: not given

| Structure (SMILES) | K |
| --- | --- |
| NC(=O)[C@@H]1CC[C@@H]2CN1C(=O)N2OS(=O)(=O)[O-].[Na+] [AVIBACTAM SODIUM] | 2.9 10^4/M/s |

Tested on: Klebsiella pneumoniae
Assay: Synergistic antibacterial activity against Klebsiella pneumoniae 776/1742 producing KPC-2 assessed as meropenem MIC at 4 ug/ml by broth microdilution method
Format: functional
Conditions: dose 4 µg/ml

| Structure (SMILES) | MIC [µg/mL] |
| --- | --- |
| NC(=O)[C@@H]1CC[C@@H]2CN1C(=O)N2OS(=O)(=O)[O-].[Na+] [AVIBACTAM SODIUM] | ≤ 0.12 |

Tested on: Escherichia coli
Assay: Antibacterial activity against Escherichia coli DH10B by broth microdilution method
Format: functional
Conditions: not given

| Structure (SMILES) | MIC [µg/mL] |
| --- | --- |
| NC(=O)[C@@H]1CC[C@@H]2CN1C(=O)N2OS(=O)(=O)[O-].[Na+] [AVIBACTAM SODIUM] | 4 |

Tested on: Klebsiella pneumoniae
Assay: Synergistic antibacterial activity against Klebsiella pneumoniae CAV 1543 producing OXA-48 assessed as cefepime MIC at 4 ug/ml by broth microdilution method
Format: functional
Conditions: dose 4 µg/ml

| Structure (SMILES) | MIC [µg/mL] |
| --- | --- |
| NC(=O)[C@@H]1CC[C@@H]2CN1C(=O)N2OS(=O)(=O)[O-].[Na+] [AVIBACTAM SODIUM] | 0.25 |

Tested on: Acinetobacter baumannii
Assay: Synergistic antibacterial activity against Acinetobacter baumannii PR474 producing OXA-23/24/40 assessed as cefepime MIC at 4 ug/ml by broth microdilution method
Format: functional
Conditions: dose 4 µg/ml

| Structure (SMILES) | MIC [µg/mL] |
| --- | --- |
| NC(=O)[C@@H]1CC[C@@H]2CN1C(=O)N2OS(=O)(=O)[O-].[Na+] [AVIBACTAM SODIUM] | > 16 |

Tested on: Klebsiella pneumoniae
Assay: Synergistic antibacterial activity against Klebsiella pneumoniae 440/1360 producing KPC-2 assessed as meropenem MIC at 4 ug/ml by broth microdilution method
Format: functional
Conditions: dose 4 µg/ml
Summary of the method: as §1

| Structure (SMILES) | MIC [µg/mL] |
| --- | --- |
| NC(=O)[C@@H]1CC[C@@H]2CN1C(=O)N2OS(=O)(=O)[O-].[Na+] [AVIBACTAM SODIUM] | ≤ 0.12 |

Tested on: Klebsiella pneumoniae
Assay: Synergistic antibacterial activity against Klebsiella pneumoniae 901/1860 producing KPC-3 assessed as cefepime MIC at 4 ug/ml by broth microdilution method
Format: functional
Conditions: dose 4 µg/ml

| Structure (SMILES) | MIC [µg/mL] |
| --- | --- |
| NC(=O)[C@@H]1CC[C@@H]2CN1C(=O)N2OS(=O)(=O)[O-].[Na+] [AVIBACTAM SODIUM] | ≤ 0.12 |

Tested on: Pseudomonas aeruginosa
Assay: Synergistic antibacterial activity against Pseudomonas aeruginosa 715 assessed as cefepime MIC at 4 ug/ml by broth microdilution method
Format: functional
Conditions: dose 4 µg/ml

| Structure (SMILES) | MIC [µg/mL] |
| --- | --- |
| NC(=O)[C@@H]1CC[C@@H]2CN1C(=O)N2OS(=O)(=O)[O-].[Na+] [AVIBACTAM SODIUM] | 16 |

Tested on: Klebsiella pneumoniae
Assay: Synergistic antibacterial activity against Klebsiella pneumoniae 1354/2241 producing KPC-3 assessed as cefepime MIC at 4 ug/ml by broth microdilution method
Format: functional
Conditions: dose 4 µg/ml
Summary of the method: as §1

| Structure (SMILES) | MIC [µg/mL] |
| --- | --- |
| NC(=O)[C@@H]1CC[C@@H]2CN1C(=O)N2OS(=O)(=O)[O-].[Na+] [AVIBACTAM SODIUM] | ≤ 0.12 |

Tested on: Bacteria
Assay: Inhibition of bacteria OXA-48 assessed as second order rate constant K2/K using nitrocefin as substrate
Conditions: not given

| Structure (SMILES) | K |
| --- | --- |
| NC(=O)[C@@H]1CC[C@@H]2CN1C(=O)N2OS(=O)(=O)[O-].[Na+] [AVIBACTAM SODIUM] | 1.4 10^3/M/s |

Tested on: Klebsiella pneumoniae
Assay: Synergistic antibacterial activity against Klebsiella pneumoniae 1398/2291 producing KPC-3 assessed as cefepime MIC at 4 ug/ml by broth microdilution method
Format: functional
Conditions: dose 4 µg/ml
Summary of the method: as §1

| Structure (SMILES) | MIC [µg/mL] |
| --- | --- |
| NC(=O)[C@@H]1CC[C@@H]2CN1C(=O)N2OS(=O)(=O)[O-].[Na+] [AVIBACTAM SODIUM] | ≤ 0.12 |

Tested on: Acinetobacter baumannii
Assay: Synergistic antibacterial activity against Acinetobacter baumannii PR319 producing OXA-23/24/40 assessed as meropenem MIC at 4 ug/ml by broth microdilution method
Format: functional
Conditions: dose 4 µg/ml

| Structure (SMILES) | MIC [µg/mL] |
| --- | --- |
| NC(=O)[C@@H]1CC[C@@H]2CN1C(=O)N2OS(=O)(=O)[O-].[Na+] [AVIBACTAM SODIUM] | > 16 |

Tested on: Acinetobacter baumannii
Assay: Synergistic antibacterial activity against ADC deleted Acinetobacter baumannii transfected with pWH1266 producing OXA-24/40 assessed as cefepime MIC at 4 ug/ml by broth microdilution method
Format: functional
Conditions: dose 4 µg/ml

| Structure (SMILES) | MIC [µg/mL] |
| --- | --- |
| NC(=O)[C@@H]1CC[C@@H]2CN1C(=O)N2OS(=O)(=O)[O-].[Na+] [AVIBACTAM SODIUM] | > 16 |

Tested on: Klebsiella pneumoniae
Assay: Synergistic antibacterial activity against Klebsiella pneumoniae 440/1360 producing KPC-2 assessed as cefepime MIC at 4 ug/ml by broth microdilution method
Format: functional
Conditions: dose 4 µg/ml
Summary of the method: as §1

| Structure (SMILES) | MIC [µg/mL] |
| --- | --- |
| NC(=O)[C@@H]1CC[C@@H]2CN1C(=O)N2OS(=O)(=O)[O-].[Na+] [AVIBACTAM SODIUM] | ≤ 0.12 |
